Test results from article PMC10468838 (ACS Omega, 2023).
Converted amounts (≈) assume the structure as drawn. Like-named read-outs stand apart in the source and are kept apart here.

Key:
HT29 colon cancer cells = assay: MTT assay, HT29 cells; assay type: cell-based, human; settings: for IC50: read-out: IC50 (μM) HT29
Summary of the method: (§1)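 HT29, H1975, A549, MCF-7 and normal colon epithelial CCD841 cells were seeded at 5×10^5 cells/mL and grown 24 h. They were exposed to test compound at 0.5, 1.0, 2.0, 5.0 or 12.5 μM in DMEM for 24 h, then cultured a further 72 h. MTT (5 mg/mL solution) was added for 4 h at 37 °C and the formazan dissolved in DMSO. A490 was read. IC50 is given as mean ± s.d., n = 3.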

A549 lung cancer cells = assay: MTT assay, A549 cells; assay type: cell-based; settings: Homo sapiens, A549, 72 h, read-out: IC50 (μM) A549
Summary of the method: as §1

[1] = tested on: MCF-7 breast cancer cells; assay: MTT assay, MCF-7 cells; assay type: cell-based; settings: Homo sapiens, MCF7, 72 h, read-out: IC50 (μM) MCF-7
Summary of the method: as §1

[2] = tested on: H1975 lung adenocarcinoma cells; assay: MTT assay, H1975 cells; assay type: cell-based; settings: Homo sapiens, NCI-H1975, 72 h, read-out: IC50 (μM) H1975
Summary of the method: as §1

logP by UV method = assay type: physicochemical
[3] = Water solubility by UV method; assay type: physicochemical; settings: thermodynamic from solid
Summary of the method: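 For a UV calibration curve, absorbance was measured at five concentrations of each compound in methanol/water (1:1, v/v). Excess solid compound was left standing in water for 2 h, then filtered. Absorbance of the filtrate was read and converted to concentration using the curve, giving water solubility.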

H2AX in HT29 cells = assay: Western blot, H2AX; assay type: cell-based, human; settings: Western blotting
Summary of the method: (§2)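 HT29 cells were cultured for 4 h in medium containing test compound at 1.0 or 5.0 μM, with the parent reference at 5.0 μM. Lysis was in RIPA buffer with protease and phosphatase inhibitors, 30 min on ice. Protein was quantified by BCA, and equal amounts were run on SDS-PAGE and transferred to PVDF. Band levels were expressed relative to β-actin.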

HT29 cells = assay: Apoptosis assay, annexin V-FITC/PI flow cytometry; assay type: cell-based, human
Summary of the method: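 HT29 cells were seeded at 2×10^4 cells per well and left overnight. They were treated with test compound at 1.0 or 5.0 μM (parent reference 5.0 μM) for 24 h, then kept another 72 h. Cells were harvested, washed in PBS and stained with annexin V-FITC/PI. Early plus late apoptotic cells were counted by flow cytometry. Results are mean ± SD of three separate assays.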

[4] = tested on: HT29, H1975, A549 and MCF-7 cancer cells; assay: MTT assay, summary over the four cancer cell lines; assay type: cell-based, human; settings: for IC50: Homo sapiens, read-out: IC50 against the four cancer cell lines
Summary of the method: as §1

ROS levels in HT29 cells = assay: Intracellular ROS detection with DCFH-DA probe; assay type: cell-based, human; settings: 12 h, CO 5.0 μM, 8h 1.0 or 5.0 μM
Summary of the method: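 HT29 cells (about 1×10^4 per well) were exposed to test compound at 1.0 or 5.0 μM for 12 h, with the parent reference at 5.0 μM. DCFH-DA (10 μM) was added for 30 min. DCF green fluorescence (λex 488 nm, λem 500–550 nm) was imaged by confocal microscopy. Results are mean ± SD of three separate assays.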

Bcl-2 in HT29 cells = assay: Western blot, Bcl-2; assay type: cell-based, human; settings: 1.0 and 5.0 μM, Western blotting
GPX4 in HT29 cells = assay: Western blot, GPX4; assay type: cell-based, human; settings: 1.0 or 5.0 μM, compared with CO
Summary of the method: as §2

[5] = tested on: human normal colon epithelial cells (CCD841); assay: MTT assay, normal CCD841 cells; assay type: cell-based
Summary of the method: as §1

[6] = tested on: cleaved-caspase 3 in HT29 cells; assay: Western blot, cleaved-caspase 3; assay type: cell-based, human; settings: 1.0 and 5.0 μM, Western blotting
Summary of the method: as §2

[7] = tested on: malondialdehyde (MDA) in HT29 cells; assay: Lipid peroxidation; assay type: cell-based, human; settings: compared with CO
Summary of the method: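 HT29 cells were pretreated with or without ferrostatin-1 (1.0 μM) for 4 h. They were then exposed to test compound at 1.0 or 5.0 μM, with the parent reference at 5.0 μM. Lipid peroxidation was quantified as malondialdehyde with an MDA assay kit. Results are mean ± SD, n = 3.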

GSH level in HT29 cells = assay: GSH level assay; assay type: cell-based, human; settings: 24 h, 1.0 or 5.0 μM, compared with CO
Summary of the method: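 HT29 cells were exposed for 24 h to test compound at 1.0 or 5.0 μM, with the parent reference at 5.0 μM. Cells were harvested and counted. Glutathione was measured with a QuantiChrome glutathione assay kit. Results are mean ± SD, n = 3.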

MMP of HT29 cells = assay: Mitochondrial membrane potential with JC-1 dye; assay type: cell-based, human; settings: 8h 5 μM

Row | IC50 (HT29 colon cancer cells; Homo sapiens, HT-29, 72 h) [µM] | IC50 (A549 lung cancer cells) [µM] | IC50 [1] [µM] | IC50 [2] [µM] | logP (logP by UV method) | solubility at 2 h [3] [µg/mL] | Compound | further results
1 |  | 3.5 ± 0.4 | 5.9 ± 0.5 |  |  |  | NC1CCC(NC(=O)c2cc3c4ccccc4n4c(=O)ccc(n2)c34)CC1 (stereo not drawn) [8j, N-(4-Aminocyclohexyl)-6-oxo-6H-indolo[3,2,1-de][1,5]naphthyridine-2-carboxamide] | 
2 | 8.6 ± 0.7 | 7.6 ± 0.6 | 8.9 ± 0.9 | 10.7 ± 1.2 | 1.87 | 16.1 ± 1 (≈ 73.1 µM) | O=c1ccc2nccc3c4ccccc4n1c23 [CO, Canthin-6-one, reference compound] | increase of H2AX expression (H2AX in HT29 cells; 5.0 μM): approximately 1.3 fold; percentage of apoptotic cells (early + late) (HT29 cells; 5.0 μM): 22.68%; IC50 [4]: 7.6 to 10.7 µM; intracellular ROS level (DCFH-DA fluorescence) (ROS levels in HT29 cells): weak fluorescence signal
3 | 1 ± 0.1 | 1.3 ± 0.1 | 1.7 ± 0.2 | 1.9 ± 0.3 | 1.19 | 70.5 ± 3.6 (≈ 181 µM) | CN1CCN(CCNC(=O)c2cc3c4ccccc4n4c(=O)ccc(n2)c34)CC1 [8h, N-(2-(4-Methylpiperazin-1-yl)ethyl)-6-oxo-6H-indolo[3,2,1-de][1,5] naphthyridine-2-carboxamide] | Bcl-2 expression (Bcl-2 in HT29 cells): reduced the expression of antiapoptotic Bcl-2 protein in a dose-dependent manner; increase of H2AX expression (H2AX in HT29 cells; 1.0 μM): 2.4 fold; increase of H2AX expression (H2AX in HT29 cells; 5.0 μM): 3.2 fold; percentage of apoptotic cells (early + late) (HT29 cells; 1.0 μM): 31.55%; percentage of apoptotic cells (early + late) (HT29 cells; 5.0 μM): 45.14%; fold lower IC50 than CO against HT29 cells (HT29 colon cancer cells; HT29 cells, vs CO): 8.6 fold; GPX4 expression (GPX4 in HT29 cells): markedly reduced; IC50 ([5]; Homo sapiens, CCD-841, read-out: IC50 in normal cell line CCD841): 17.1 ± 2.5 µM; fold less cytotoxicity in CCD841 than in HT29 cells ([5]; IC50 CCD841 vs IC50 HT29): 17 fold; cleaved-caspase 3 level [6]: remarkably led to cleavage of caspase-3; level of malondialdehyde (MDA), lipid peroxidation [7]: increased the level of malondialdehyde; IC50 [4]: 1 to 1.9 µM; fold higher cytotoxicity than CO against the four cancer cells ([4]; vs CO, four cancer cell lines): 5–9 fold; GSH level (GSH level in HT29 cells): markedly reduced; intracellular ROS level (DCFH-DA fluorescence) (ROS levels in HT29 cells): Intense green fluorescence; MMP (JC-1 red/green fluorescence) (MMP of HT29 cells): intracellular red fluorescence almost disappeared
4 | > 10 | > 10 | > 10 | > 10 |  |  | CN1CCN(C2CCN(c3ccc(NC(=O)c4cc5c6ccccc6n6c(=O)ccc(n4)c56)cc3)CC2)CC1 [8l, N-(4-(4-(4-Methylpiperazin-1-yl)piperidin-1-yl)phenyl)-6-oxo-6H-indolo[3,2,1-de][1,5]naphthyridine-2-carboxamide] | 
5 | 2.3 ± 0.3 | 3.4 ± 0.3 | 4.6 ± 0.5 | 3 ± 0.4 | 1.38 | 60.4 ± 5.4 (≈ 168 µM) | CN1CCC(NC(=O)c2cc3c4ccccc4n4c(=O)ccc(n2)c34)CC1 [8i, N-(1-Methylpiperidin-4-yl)-6-oxo-6H-indolo[3,2,1-de][1,5]naphthyridine-2-carboxamide] | 
6 | 4.3 ± 0.5 |  | 3.8 ± 0.3 | 5.5 ± 0.7 |  |  | CCN(CC)CCCC(C)NC(=O)c1cc2c3ccccc3n3c(=O)ccc(n1)c23 (stereo not drawn) [8k, N-(5-(Diethylamino)pentan-2-yl)-6-oxo-6H-indolo[3,2,1-de][1,5]naphthyridine-2-carboxamide] | 

Second part, the compound before the results:

Row | Compound | IC50 (HT29 colon cancer cells; Homo sapiens, HT-29, 72 h) [µM] | IC50 (A549 lung cancer cells) [µM] | IC50 [1] [µM] | IC50 [2] [µM] | logP (logP by UV method) | solubility at 2 h [3] [µg/mL] | further results
7 | O=C(NCCNCCO)c1cc2c3ccccc3n3c(=O)ccc(n1)c23 [8d, N-(2-((2-Hydroxyethyl)amino)ethyl)-6-oxo-6H-indolo[3,2,1-de][1,5] naphthyridine-2-carboxamide] | 2.6 ± 0.2 | 4.2 ± 0.3 |  |  |  |  | 
8 | CN(C)CCCNC(=O)c1cc2c3ccccc3n3c(=O)ccc(n1)c23 [8c, N-(3-(Dimethylamino)propyl)-6-oxo-6H-indolo[3,2,1-de][1,5]naphthyridine-2-carboxamide] | 4.1 ± 0.3 | 4.8 ± 0.4 | 4.6 ± 0.5 | 7.7 ± 0.8 |  |  | 
9 | O=C(NCCN1CCCCC1)c1cc2c3ccccc3n3c(=O)ccc(n1)c23 [8f, 6-Oxo-N-(2-(piperidin-1-yl)ethyl)-6H-indolo[3,2,1-de][1,5]naphthyridine-2-carboxamide] | 1.7 ± 0.3 | 2 ± 0.1 | 2.4 ± 0.2 | 1.6 ± 0.1 | 2.17 | 41.3 ± 4.5 (≈ 110 µM) | 
10 | O=C(NCCN1CCCC1)c1cc2c3ccccc3n3c(=O)ccc(n1)c23 [8e, 6-Oxo-N-(2-(pyrrolidin-1-yl)ethyl)-6H-indolo[3,2,1-de][1,5]naphthyridine-2-carboxamide] |  | 2.1 ± 0.3 | 4.5 ± 0.6 |  |  |  | 
11 | CCN(CC)CCNC(=O)c1cc2c3ccccc3n3c(=O)ccc(n1)c23 [8a, N-(2-(Diethylamino)ethyl)-6-oxo-6H-indolo[3,2,1-de][1,5]naphthyridine-2-carboxamide] | 2.2 ± 0.3 | 3.8 ± 0.5 | 4.7 ± 0.4 |  |  |  | 
12 | CN(C)CCNC(=O)c1cc2c3ccccc3n3c(=O)ccc(n1)c23 [8b, N-(2-(Dimethylamino)ethyl)-6-oxo-6H-indolo[3,2,1-de][1,5]naphthyridine-2-carboxamide] | 2.9 ± 0.4 | 3.2 ± 0.2 | 3.8 ± 0.3 | 7.5 ± 0.6 |  |  | 
13 | COc1cccc2c1C(=O)c1c(O)c3c(c(O)c1C2=O)C[C@@](O)(C(=O)CO)C[C@@H]3O[C@H]1C[C@H](N)[C@H](O)[C@H](C)O1 [ADM, reference compound] |  |  |  |  |  |  | IC50 (HT29 colon cancer cells; HT29 cells, MTT, incubated for 72 h, mean ± s.d., n = 3): 2.6 ± 0.4 µM
